Measurements from paper PMC7606181 (Acta Pharmaceutica Sinica. B, 2019).
Each block holds one compound with its values, some of them ahead of it.

Assays:
[1] = HE staining of major organs; assay type: in vivo, BALB/c mice; conditions: after treatment, compared with PBS group
Pharmacokinetic assay = assay type: in vivo, BALB/c mice
[2] = Hematological analysis and serum biochemical analysis; assay type: in vivo, BALB/c mice; conditions: mice, i.v., GEM-equivalent 4 mg/kg, 5 times
Method in brief: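 Mice were split into 4 groups (n = 3): PBS or test preparations i.v. at GEM-equivalent 4 mg/kg, every 2 days for 5 doses. After treatment, blood was taken for haematology and serum for biochemistry.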

4T1 cells [3] = assay: Scratch healing assay; assay type: cell-based, mouse; conditions: 12 h
Method in brief: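 4T1 monolayers at about 90% confluence were scratched in a straight line and rinsed with PBS. They were then incubated 12 h in medium with PBS or test agents (GEM-equivalent 0.1 μg/mL). Images were taken at 0 and 12 h, and healing rate was calculated by image analysis.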

4T1 cells [4] = assay: Cytotoxicity MTT assay; assay type: cell-based, mouse
[5] = Long-term stability in water at 4 °C; assay type: physicochemical
Method in brief: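 Micelle solutions at 0.5 mg/mL in water were stored at 4 °C, alongside a TPGS-stabilised prodrug formulation as control. Appearance and particle size were recorded until precipitation appeared.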

MMP-9 [6] = conditions: cited from earlier work
4T1 tumor-bearing mice = assay: In vivo tumor-targeting assay and biodistribution; design: species or system BALB/c mice; conditions: i.v.
Method in brief: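 Female BALB/c mice (about 5 weeks) carried mammary-pad 4T1 tumours (1 × 10^6 cells) and were used on day 10. Groups (n = 9) got PBS, DiD-loaded micelles or free DiD in propylene glycol/PBS 1:1, at 20 μg DiD per mouse via tail vein. Whole-body imaging at 1–24 h; ex vivo organ imaging at 4, 8 and 24 h (3 per point); confocal of 24 h tumour sections.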

[7] = tested on: platelets adhering to 4T1 cells; assay: Interaction of tumor cells with platelets; assay type: cell-based, mouse; conditions: LMWH-equivalent 80 μg/mL, compared with PBS group
Method in brief: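 4T1 cells at about 80% confluency were pre-incubated 20 min with test agents or PBS (LMWH-equivalent 80 μg/mL). Washed platelets from fresh blood were labelled with 5 μmol/L calcein AM, added, and co-cultured 2 h. After washing, cells were lysed in DMSO and fluorescence read at Ex 490 / Em 515 nm.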

Content of GEM = assay type: physicochemical; conditions: toluidine blue spectrophotometry
Method in brief: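 LMWH content: samples at 40 μg/mL were mixed with 0.005% toluidine blue in PBS (pH 7.4) and shaken 30 s. Hexane was added and shaken 1 min, and the aqueous layer was read at 630 nm. GEM content: acid/CuCl2 hydrolysis at 70 °C for 12 h, then filtration and C18 HPLC. Mobile phase was ammonium acetate pH 5.7/methanol 90:10 at 1 mL/min, UV 268 nm.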

MMP-9 [8] = assay: Detection of MMP-9 by Western blot in 4T1 cells; assay type: cell-based, mouse; conditions: 24 h, LT 100 μg/mL, LMWH 60 μg/mL
Method in brief: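 4T1 cells at about 60% confluency were exposed for 24 h to fresh medium containing test agents or PBS. Lysates were centrifuged at 15,700×g, 4 °C, 15 min. Supernatant proteins were run on 6% SDS-PAGE and blotted to PVDF. Blots were probed with MMP-9 antibody and HRP-labelled anti-goat secondary, then imaged.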

[9] = tested on: red blood cell (RBC) suspension from mouse; assay: Hemolysis assay; assay type: cell-based; conditions: 0.3% Triton
Tail bleeding assay = assay type: in vivo, BALB/c mice; conditions: mice, i.v., LMWH-equivalent 20 mg/kg, 30 min after injection, versus PBS
Method in brief: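 Mice were split into 3 groups (n = 3): PBS or test agents i.v. at LMWH-equivalent 20 mg/kg. At 30 min, 3 mm of tail tip was cut and the tail immersed in PBS at 37 °C. The endpoint was time to complete cessation of bleeding.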

4T1 solid tumor = assay: In vivo anti-tumor assay, 4T1 solid tumor model; design: species or system BALB/c mice; conditions: day 18
Method in brief: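 Female BALB/c mice received 1 × 10^6 4T1 cells in the mammary pad. From day 5 they were grouped (n = 6) and dosed via tail vein with PBS or test preparations. Doses were GEM-equivalent 4 mg/kg and LMWH-equivalent 18.4 mg/kg, every 2 days for 5 doses. On day 18, tumours and major organs were taken for H&E staining.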

[10] = female, BALB/c, mouse, plasma, iv, 4 mg/kg

- clearance (Pharmacokinetic assay; [10]): 5.67 mL/min/kg
- half-life (Pharmacokinetic assay; [10]): 36.9 ± 2.22 min
- V1 (Pharmacokinetic assay; mice, i.v., GEM-equivalent 4 mg/kg, plasma GEM): 0.027 ± 0.015 L/kg
- levels of CK (creatine kinase) in serum [2]: increased
- number of white blood cells (WBC) and neutrophilic granulocyte (Gran) ([2]; compared with PBS group): decrease
Compound: Nc1ccn([C@@H]2O[C@H](CO)[C@@H](O)C2(F)F)c(=O)n1 [GEM, Gemcitabine]
- HE staining of other organs [1]: myocardial rupture and glomerular effusion
- scratch healing rate (in words, versus PBS) (4T1 cells [3]): healing rates decreased
- cytotoxicity (4T1 cells [4]; MTT, 48 h): concentration-dependent cytotoxicity
- relative cytotoxicity (4T1 cells [4]; concentration of GEM more than 0.037 μg/mL): more cytotoxic than GLT

- long-term stability (appearance, particle size) [5]: aggregated to form precipitates in 6 h
Compound: Cc1c(C)c2c(c(C)c1OC(=O)CCC(=O)Nc1ccn(C3OC(CO)C(O)C3(F)F)c(=O)n1)CCC(C)(CCCC(C)CCCC(C)CCCC(C)C)O2 (stereo not shown) [GT, GEM-TOS]

Compound: Cc1c(C)c2c(c(C)c1OC(=O)CCC(=O)O)CC[C@@](C)(CCC[C@H](C)CCC[C@H](C)CCCC(C)C)O2 [TOS, D-α-tocopherol succinate]
- secretion of MMP-9 in B16F10 cells (MMP-9 [6]): inhibited

- main site of signal (4T1 tumor-bearing mice): mainly showed in liver
Compound: CCCCCCCCCCCCCCCCCCN1C(=CC=CC=CC2=[N+](CCCCCCCCCCCCCCCCCC)c3ccccc3C2(C)C)C(C)(C)c2ccccc21 [free DiD, 1,1′-dioctadecyl-3,3,3′,3′-tetramethylindodicarbocyanine]

Compound: LMWH-TOS [LT]
- number of adhesive platelets on tumor cells [7]: significantly decreased
- content of LMWH (Content of GEM): 47%
- MMP-9 secreted by 4T1 cells (MMP-9 [8]): significantly inhibited
- cell viability (4T1 cells [4]; up to 250 μg/mL): almost did not affect cell viability

Compound: Triton
- erythrocyte lysis (positive control) [9]: complete cell lysis

Compound: low-molecular-weight heparin [LMWH]
- number of adhesive platelets on tumor cells [7]: significantly decreased
- bleeding time (Tail bleeding assay): no significant difference
- HE staining of tumor (4T1 solid tumor): retained their complete microstructures
- MMP-9 secreted by 4T1 cells (MMP-9 [8]): did not have obvious effect
- scratch healing rate (in words, versus PBS) (4T1 cells [3]): healing rates decreased
